How the values were obtained:
[1] = Antiviral activity against Human respiratory syncytial virus A2 ATCC VR-1540 infected in Vero 76 cells after 5 days by plaque reduction assays; assay type: functional, cell-based; settings: ATCC VR-1540, Vero 76, 120 h
[2] = Cytotoxicity against mock-infected African green monkey Vero 76 cells assessed as reduction in proliferation after 48 to 96 hrs by MTT method; assay type: cell-based; settings: chlorocebus sabaeus, Vero 76 cells (mock-infected)
How it was run: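 Vero-76 cells seeded at 4 × 10⁵ cells/mL in D-MEM with L-glutamine, kanamycin and 10% FBS. Incubated at 37 °C, 5% CO₂, with or without serial dilutions of compound; viability read by MTT after 48–96 h. Run in parallel with antiviral assays. CC50 obtained by linear regression of % of untreated control.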

[3] = Antiviral activity against Simian virus 12 3651 (ATCC VR- 214) infected in BHK21 cells assessed as protection from virus-induced cytopathogenicity after 3 to 4 days by MTT method; assay type: functional, cell-based; settings: BHK-21
How it was run: (§1)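 Confluent monolayers grown overnight (BHK-21 at 5×10⁴ cells/well for YFV and Reo-1; MDBK at 3×10⁴ cells/well for BVDV). Infection at m.o.i. 0.01 for 2 h in maintenance MEM-Earle with 0.5% inactivated FBS, then serial compound dilutions added. Viability read by MTT after 3–4 days at 37 °C. EC50 taken from linear regression against untreated controls.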

[4] = Cytotoxicity against mock-infected bovine MDBK cells assessed as reduction in proliferation after 72 hrs by MTT method; assay type: cell-based, Bos taurus; settings: cattle
How it was run: (§2)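 MDBK and BHK cells seeded at 6 × 10⁵ and 1 × 10⁶ cells/mL respectively. Medium was MEM-Earle with L-glutamine, 1 mM pyruvate and kanamycin, plus 10% horse serum (MDBK) or 10% FBS (BHK). Cells exposed to serial compound dilutions at 37 °C, 5% CO₂; MTT viability read at 72 h. CC50 by linear regression versus untreated controls.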

Coxsackievirus B5 = experiment: Antiviral activity against Coxsackievirus B5 Faulkner (ATCC VR-185) infected in Vero 76 cells after 3 days by plaque reduction assays; assay type: functional, organism-based; settings: Enterovirus B, Vero 76, 72 h
Yellow fever virus = experiment: Antiviral activity against Yellow fever virus 17D Stamaril Pasteur J07B01 infected in BHK21 cells assessed as protection from virus-induced cytopathogenicity after 3 to 4 days by MTT method; assay type: functional, cell-based; settings: Stamaril Pasteur J07B01, BHK-21; how it was run: as §1
[5] = tested on: Human immunodeficiency virus 1; experiment: Antiviral activity against HIV-13B infected in MT4 cells assessed as protection from virus-induced cytopathogenicity after 4 days by MTT method; assay type: functional, organism-based; settings: Human immunodeficiency virus 1, 3B, MT4, 96 h
How it was run: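 HIV-1 IIIB, taken from persistently infected H9/IIIB supernatant. MT-4 cells (1×10⁴/well) in RPMI with serial compound dilutions, infected with 100 CCID50 (m.o.i. 0.01). Viability by MTT after 4 days at 37 °C. EC50 = 50% protection from cytopathogenicity, by linear regression against untreated controls. Compounds kept as 100 mM DMSO stocks, diluted in medium.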

[6] = Cytotoxicity against mock-infected human MT4 cells assessed as reduction in proliferation after 96 hrs by MTT method; assay type: cell-based
How it was run: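 Exponentially growing MT-4 cells seeded at 1 × 10⁵ cells/mL in RPMI-1640 with 10% FBS, penicillin and streptomycin. Held 96 h at 37 °C, 5% CO₂ with or without serial compound dilutions; viability by MTT. Compounds dissolved in DMSO at 100 mM stock, then diluted in medium. CC50 by linear regression.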

Human alphaherpesvirus 1 = experiment: Antiviral activity against Human herpesvirus 1 strain KOS ATCC VR- 1493 infected in Vero 76 cells after 3 days by plaque reduction assays; assay type: functional, organism-based; settings: Human alphaherpesvirus 1, KOS ATCC VR1493, Vero 76, 72 h
[7] = tested on: Human poliovirus 1 strain Sabin; experiment: Antiviral activity against Poliovirus 1 strain Sabin ATCC VR-1562 infected in Vero 76 cells after 2 days by plaque reduction assays; assay type: functional, organism-based; settings: Enterovirus C, ATCC VR-1562, Vero 76, 48 h
[8] = Antiviral activity against Bovine viral diarrhea virus 1-NADL ATCC VR-534 infected in MDBK cells assessed as protection from virus-induced cytopathogenicity after 3 to 4 days by MTT method; assay type: functional, cell-based; settings: Bovine viral diarrhea virus isolates and strains, ATCC VR-534, MDBK; how it was run: as §1
[9] = Cytotoxicity against mock-infected hamster BHK21 cells assessed as reduction in proliferation after 72 hrs by MTT method; assay type: cell-based, Mesocricetus auratus, BHK-21; how it was run: as §2
[10] = Antiviral activity against Vaccinia virus Lister ATCC VR-1549 infected in Vero 76 cells after 3 days by plaque reduction assays; assay type: functional, cell-based; settings: ATCC VR-1549, Vero 76, 72 h
[11] = tested on: Vesicular stomatitis Indiana virus; experiment: Antiviral activity against Vesicular stomatitis Indiana virus ATCC VR 158 infected in Vero 76 cells after 2 days by plaque reduction assays; assay type: functional, organism-based; settings: ATCC VR 158, Vero 76, 48 h

Structure (SMILES)	EC50 [1] [µM]	CC50 [2] [µM]	EC50 [3] [µM]	CC50 at 72 h [4] [µM]	EC50 (Coxsackievirus B5) [µM]	EC50 (Yellow fever virus) [µM]	EC50 [5] [µM]	CC50 at 96 h [6] [µM]	EC50 (Human alphaherpesvirus 1) [µM]	EC50 [7] [µM]	EC50 [8] [µM]	CC50 at 72 h [9] [µM]	EC50 [10] [µM]	EC50 [11] [µM]
O=c1cnn([C@@H]2O[C@H](CO)[C@@H](O)[C@H]2O)c(=O)[nH]1 [6-AZAURIDINE]	1.2	≥ 12.5	–	–	–	–	–	–	–	–	–	–	–	–
c1cnc2[nH]c(C3CCCCC3)nc2c1	> 100	> 100	> 100	> 100	86	> 100	> 100	> 100	> 100	> 100	> 100	> 100	> 100	> 100
N#Cc1ccc(-c2nc3ccncc3[nH]2)cc1	> 100	> 100	> 100	> 100	> 100	> 100	> 100	> 100	> 100	> 100	9	> 100	56	> 100
O=[N+]([O-])c1ccc(-c2nc3cc4cccnc4c(Cl)c3[nH]2)cc1	> 100	> 100	> 100	> 100	> 100	> 100	> 100	> 100	> 44	> 100	1.2	> 100	> 100	> 100
Nc1c(/N=C/c2ccc(C(F)(F)F)c([N+](=O)[O-])c2)cc2cccnc2c1Cl	> 90	90	> 100	> 100	16	> 75	> 100	20	> 100	22	11	> 100	> 90	> 90
N#Cc1ccc(/C=N/c2cc3c(=O)cc[nH]c3c(Cl)c2N)cc1	> 100	> 100	> 100	> 100	> 100	> 87	> 100	> 100	> 100	> 100	28	> 100	> 100	> 100
C[C@@]1(O)[C@H](O)[C@@H](CO)O[C@H]1n1ccc(N)nc1=O	–	–	16	–	–	> 100	–	–	–	–	–	–	–	–
Brc1cnc2[nH]c(-c3ccoc3)nc2c1	> 40	40	> 100	40	> 40	> 100	20	20	> 40	> 40	40	> 100	> 40	> 40
c1cnc2[nH]c(-c3ccoc3)nc2c1	> 100	> 100	> 100	> 100	> 100	> 100	> 100	> 100	> 100	> 100	> 100	> 100	> 100	> 100
Nc1ccn(C[C@@H](CO)OCP(=O)(O)O)c(=O)n1 [CIDOFOVIR]	–	> 100	–	–	–	–	–	–	–	–	–	–	19	–
Nc1nc2c(ncn2COCCO)c(=O)[nH]1 [ACYCLOVIR]	–	> 100	–	–	–	–	–	–	–	–	–	–	–	–

From ChEMBL document CHEMBL3352401, “Synthesis and antiviral activity of new phenylimidazopyridines and N-benzylidenequinolinamines derived by molecular simplification of phenylimidazo[4,5-g]quinolines” (Eur J Med Chem, 2014)
